Only some compounds are listed: those with a hit (about 3% of all), similar ones and a draw of the others.
CHRM4 PAM – CHRM4 positive allosteric modulation | P08173 | CHO-K1 hM4/Gqi5, Fluo-8 calcium fluorescence, ACh EC20; 0% = ACh EC20, 100% = maximal ACh | activation, % at 3 µM | 360,000 tested, 0.4% active | AID 624126;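 active means activation above its plate's cutoff, the mean activation of sample wells plus 3 SD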
TAAR1 agonist – agonists of human TAAR1; Q96RJ0; CHO RD-HGA16 TAAR1, Fluo-8 calcium fluorescence; vehicle wells 0%, saturating PEA agonist 100%; activation, % at 3 µM; 360,000 tested, 0.99% active; AID 624467;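 active means activation above the mean activation of all test compounds in the run plus 3 SD, cut at about 38% in these data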
Target sequence (Q96RJ0 whole entry, looked up): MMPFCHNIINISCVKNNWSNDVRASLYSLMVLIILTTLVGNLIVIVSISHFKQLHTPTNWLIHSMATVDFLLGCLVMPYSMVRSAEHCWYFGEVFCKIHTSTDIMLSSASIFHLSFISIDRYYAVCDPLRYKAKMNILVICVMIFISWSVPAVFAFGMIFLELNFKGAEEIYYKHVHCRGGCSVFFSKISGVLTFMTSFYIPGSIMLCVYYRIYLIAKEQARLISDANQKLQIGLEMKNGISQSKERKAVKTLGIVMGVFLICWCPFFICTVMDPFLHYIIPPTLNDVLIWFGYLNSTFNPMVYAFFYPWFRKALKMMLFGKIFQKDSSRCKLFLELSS
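Assay system – CHO-derived RD-HGA16 cells with stable Gα16 and human TAAR1 · Compound dosing – one-point dosing at 3 µM (nominal) · Incubation – 17-24 h seeding, 75 min 37 °C dye, 30 min RT · Measured by – kinetic Fluo-8 calcium fluorescence · Control set – DMSO vehicle as 0%, PEA at EC100 as 100% · Repeats – single well for each compound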
CHRM4 agonist – agonists of human muscarinic M4 receptor (CHRM4); CHO-K1 hM4/Gqi5, Fluo-8 calcium fluorescence; vehicle 0%, full acetylcholine response 100%; P08173; AID 624127; activation, % at 3 µM; 360,000 tested, 0.14% active;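 active means activation above the run mean over all test wells plus 3 SD, cut at about 32% in these data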;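 further: peak over basal fluorescence ratio per well then scaled between controls; 0% = DMSO wells and 100% = acetylcholine at EC100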
TAAR1 antagonist – antagonists of human TAAR1. AID 624466. 360,000 tested, 1.5% active. inhibition, % at 3 µM. CHO RD-HGA16 TAAR1, Fluo-8 calcium fluorescence, antagonist;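 active means inhibition above a per-plate cutoff, the mean inhibition of test compounds on that plate plus 3 SD, cut at about 49% in these data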;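 further: 0% = DMSO plus EC80 beta-PEA response and 100% = DMSO alone without agonist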
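Test system: RD-HGA16 CHO cells with stable hTAAR1 and Gα16 / Probe or stimulus: EC80 β-phenethylamine stimulus / Times: seeding 17-24 h prior, 75-min 37 °C, 30-min RT dye loading / Detection: Fluo-8 calcium-sensitive fluorescence / Read-out basis: % inhibition scaled between DMSO and EC80 PEA controls / Repeats: singlicate, one well per test compound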
M4 antag – CHRM4 antagonism in calcium assay; P08173; CHO-hM4 cells, ACh EC80, Fluo-8 calcium fluorescence; inhibition, % at 3 µM; 360,000 tested, 0.73% active;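 active means inhibition above its plate's cutoff, the mean inhibition of sample wells plus 3 SD, cut at about 27% in these data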;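 further: 0% = acetylcholine EC80 with DMSO and 100% = DMSO without agonist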
TAAR1 ag confirm – human TAAR1 agonism, confirmed; shares compounds with TAAR1 agonist; CHO RD-HGA16 TAAR1, Fluo-8 calcium fluorescence; scaled: DMSO 0%, maximal phenethylamine 100%; activation, % at 3 µM; 2,400 tested, 82% active;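 active means activation above a cutoff set at the run's mean compound activation plus 3 SD, cut at about 39% in these data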
Ga16 nonsel ag – nonselective agonism, TAAR1 counter-screen; AID 651787; CHO-Ga16 parental, Fluo-8 calcium fluorescence; normalized to maximal ATP response, DMSO zero; 2,400 tested, 50% active; shares compounds with TAAR1 agonist; activation, % at 3 µM;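 active means activation above the run cutoff, the mean activation over all tested wells plus 3 SD, cut at about 12% in these data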;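 further: 0% = DMSO wells and 100% = maximal ATP response on the peak over basal ratio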
TAAR1 desensitize – human TAAR1 agonist that also desensitizes the receptor | inhibition, % at 3 µM | shares compounds with TAAR1 agonist | AID 651951 | CHO RD-HGA16 hTAAR1, Fluo-8 calcium, beta-PEA response inhibition | 2,400 tested, 46% active;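 active means inhibition above the run cutoff, the mean inhibition of all test compounds plus 3 SD, cut at about 49% in these data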;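 further: beta-PEA stimulus applied at its EC80; loss of beta-PEA calcium signal after compound pretreatment read as receptor desensitization; 0% = DMSO with beta-PEA at EC80 and 100% = DMSO alone without agonist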
Ga16 antag count – nonselective Ga16 antagonism, counter-screen | shares compounds with TAAR1 agonist | inhibition, % at 3 µM | AID 651952 | CHO-Ga16 ATP-induced calcium, Fluo-8 fluorescence | 2,400 tested, 39% active;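 active means inhibition above the plate's mean compound inhibition plus 3 SD, computed per plate, cut at about 22% in these data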;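 further: 0% = EC80 ATP with DMSO and 100% = DMSO wells without ATP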
* hit, by the source's call; . = no result given.

SMILES	CHRM4 PAM	TAAR1 agonist	CHRM4 agonist	TAAR1 antagonist	M4 antag	TAAR1 ag confirm	Ga16 nonsel ag	TAAR1 desensitize	Ga16 antag count
COC(=O)C(C#N)(CCC(=O)c1ccccc1)CCC(=O)c1ccccc1	1	1	1	-12	-3	.	.	.	.
O=C1NCCN(Cc2ccc(Cl)c(F)c2)C1CC(=O)N1CCc2ccccc2C1 (stereo unspecified)	5	60*	1	11	1	92*	1	46	5
Cc1cc(NC(=O)c2c(F)cccc2F)n(-c2nc3ccccc3[nH]2)n1	0	4	5	23	-1	.	.	.	.
O=C(CCCCl)N1CCc2[nH]c3ccccc3c2C1	5	89*	0	87*	-19	97*	0	92*	8
COc1ccccc1CCn1cnc(-c2cccc(Br)c2)c1C(C)C	.	27	.	17	.	.	.	.	.
COCc1ccc(-c2c(-c3ccsc3)sc3ccccc23)cc1	3	7	-1	-23	-2	.	.	.	.
Nc1[nH]c(C(=O)c2ccccc2)c(-c2ccc(Cl)cc2)c1C(=O)c1c[nH]c2ccccc12	.	0	.	-6	.	.	.	.	.
CCOC(=O)c1cc(C)n(CCc2ccccc2)c1C	-2	51*	-2	20	-6	64*	6	47	9
O=C(CNC(=O)c1cccc(F)c1)N/N=C/C=C/c1ccccc1	7	.	0	.	-25	.	-1	.	5
CC(C)c1cc(Cn2c3ccccc3c(=O)n2C(C)Cn2cc(COc3ccccc3)nn2)on1 (stereo unspecified)	-4	1	6	-8	1	.	.	.	.
Cc1cn([C@H]2C[C@H](O)[C@@H](/C=C/C(=O)NCCN3CCOCC3)O2)c(=O)[nH]c1=O	-1	1	0	0	14	.	.	.	.
COc1ccccc1CCNC(=O)C(=O)NCC1CCCN1S(=O)(=O)c1ccccc1 (stereo unspecified)	-11	49*	18	59*	10	72*	8	65*	31*
COc1ccc(S(=O)(=O)/N=C2/C=CC(=O)C(C)=C2C)cc1	5	.	1	.	2	.	.	.	.
CN(C1CCCCC1)S(=O)(=O)c1ccc(C(=O)Nc2sc3c(c2C(N)=O)CC(C)(C)NC3(C)C)cc1	-6	85*	9	39	4	58*	39*	28	35*
O=C(NCc1ccco1)c1sc(=S)n2c1[nH]c(=O)c1ccccc12	8	75*	4	36	1	38*	23*	15	17
Nc1sccc1C(=O)NCCN1CCOCC1	3	1	0	-26	7	.	.	.	.
Cc1ccc(NC(=O)NC(=S)NC(=O)c2ccccc2)cc1	7	2	5	-5	-12	.	.	.	.
O=C(CC1C(=O)NCCN1CCCc1ccccc1)NCCc1ccccc1Cl (stereo unspecified)	4	70*	3	49*	0	86*	5	79*	9
S=C(NCCc1ccccc1)N1CCn2cccc2C1c1cccnc1 (stereo unspecified)	-4	57*	4	13	9	62*	4	37	27*
CC1CCN(c2ncnc3c2cnn3Cc2ccc(Cl)cc2)CC1	5	51*	1	25	-5	38*	20*	26	15
N#CCc1ccc(NS(=O)(=O)c2ccc(C3CCCCC3)cc2)cc1	-20	51*	13	51*	18	51*	24*	42	34*

Screening data: PubChem BioAssay, The Scripps Research Institute Molecular Screening Center
